Experimental data: ChEMBL document CHEMBL1135421, “2-(Anilinomethyl)imidazolines as alpha1 adrenergic receptor agonists: the discovery of alpha1a subtype selective 2'-alkylsulfonyl-substituted analogues” (J Med Chem, 2002)
Values joined by “and” are separate entries in the source; they are usually repeats but may differ in a detail not shown here. Equal values may be shown once.

Experiments:
[1] = molecular target: T1, Alpha-2A adrenergic receptor (Homo sapiens) (UniProt P08913); test: Efficacy as percentage of the maximal effect observed for nonselective agonist UK-14304 in CHO cells expressing human Alpha-2A adrenergic receptor; assay type: functional, cell-based
T1 sequence (whole entry): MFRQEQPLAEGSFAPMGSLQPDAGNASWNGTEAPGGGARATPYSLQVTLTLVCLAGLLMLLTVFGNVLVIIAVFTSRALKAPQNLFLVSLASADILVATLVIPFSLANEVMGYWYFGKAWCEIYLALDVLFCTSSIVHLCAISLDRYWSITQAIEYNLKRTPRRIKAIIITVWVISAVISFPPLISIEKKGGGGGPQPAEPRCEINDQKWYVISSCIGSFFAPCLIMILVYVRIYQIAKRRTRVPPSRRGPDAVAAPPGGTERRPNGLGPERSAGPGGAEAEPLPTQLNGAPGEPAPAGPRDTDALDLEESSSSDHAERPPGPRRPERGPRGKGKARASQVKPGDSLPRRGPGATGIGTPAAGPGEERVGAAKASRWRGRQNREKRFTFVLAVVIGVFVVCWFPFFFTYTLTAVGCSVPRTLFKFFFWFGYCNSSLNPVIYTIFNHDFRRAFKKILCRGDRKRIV

[2] = molecular target: T2, Alpha-1A adrenergic receptor (Homo sapiens) (UniProt P35348); test: Efficacy as % of the maximal effect observed for nonselective agonist phenylephrine in rat-1 fibroblasts expressing human Alpha-1 adrenergic receptor; assay type: functional
T2 sequence (whole entry): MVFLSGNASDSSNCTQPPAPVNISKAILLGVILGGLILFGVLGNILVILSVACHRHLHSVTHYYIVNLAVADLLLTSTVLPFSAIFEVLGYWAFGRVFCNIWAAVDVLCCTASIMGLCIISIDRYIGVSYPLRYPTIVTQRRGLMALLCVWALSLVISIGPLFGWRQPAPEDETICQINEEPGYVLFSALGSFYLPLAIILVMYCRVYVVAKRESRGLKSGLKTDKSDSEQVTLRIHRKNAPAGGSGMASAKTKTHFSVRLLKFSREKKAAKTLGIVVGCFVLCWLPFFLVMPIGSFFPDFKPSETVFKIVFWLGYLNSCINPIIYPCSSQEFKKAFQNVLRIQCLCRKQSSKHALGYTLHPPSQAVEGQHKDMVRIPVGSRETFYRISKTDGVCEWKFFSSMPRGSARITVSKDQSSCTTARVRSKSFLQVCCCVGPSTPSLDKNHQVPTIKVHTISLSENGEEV
Procedure, shortened: (§1)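 Rat-1 fibroblasts expressing human α1a/α1b/α1d, grown in DMEM with 10% heat-inactivated FBS and 0.6 mg/mL G418, plated 6000 cells/well and cultured 48 h at 37 °C. Loaded 2 h at 37 °C with Calcium Green (4 μM), 0.2% pluronic acid and 2.5 mM probenecid in HEPES buffer pH 7.4. FLIPR read at room temperature: 10 s baseline, then 50 s after compound. 11-point curves as % of 40 μM phenylephrine response, top concentration typically 5 μM.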

[3] = molecular target: T3, Alpha-2A adrenergic receptor (Homo sapiens, UniProt P08913); test: Agonist potency at Alpha-2A adrenergic receptor expressed in CHO cells; assay type: functional, cell-based
T3 sequence (P08913 whole entry): T1 sequence (whole entry)

[4] = molecular target: T3, Alpha-2A adrenergic receptor; test: Affinity to human Alpha-2A adrenergic receptor determined by radioligand binding techniques from chinese hamster ovary (CHO) cells; assay type: cell-based
[5] = molecular target: T4, Alpha-2C adrenergic receptor (Homo sapiens, UniProt P18825); test: Agonist potency at Alpha-2C adrenergic receptor expressed in CHO cells; assay type: functional, cell-based
T4 sequence (P18825 whole entry): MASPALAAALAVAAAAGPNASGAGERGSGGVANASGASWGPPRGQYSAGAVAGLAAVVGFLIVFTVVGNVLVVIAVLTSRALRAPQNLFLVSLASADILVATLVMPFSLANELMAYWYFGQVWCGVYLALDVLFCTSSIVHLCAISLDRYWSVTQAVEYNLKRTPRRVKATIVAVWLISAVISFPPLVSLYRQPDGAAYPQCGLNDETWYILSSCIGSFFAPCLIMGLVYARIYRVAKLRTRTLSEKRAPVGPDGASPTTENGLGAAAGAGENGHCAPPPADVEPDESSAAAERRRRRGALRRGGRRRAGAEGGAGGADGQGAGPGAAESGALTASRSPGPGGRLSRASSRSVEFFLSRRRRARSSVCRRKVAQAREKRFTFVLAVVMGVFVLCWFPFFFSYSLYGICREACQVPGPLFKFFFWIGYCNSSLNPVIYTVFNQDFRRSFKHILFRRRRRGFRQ

[6] = molecular target: T3, Alpha-2A adrenergic receptor; test: Agonist potency at Alpha-2A stably expressed in CHO cells.; assay type: functional, cell-based
[7] = molecular target: T5, Alpha-1A adrenergic receptor (Homo sapiens, UniProt P35348); test: Agonist potency at Alpha-1 adrenergic receptor assayed in rat-1 fibroblasts expressing human Alpha-1 adrenergic receptor; assay type: functional; procedure, shortened: as §1
T5 sequence (P35348 whole entry): T2 sequence (whole entry)

[8] = molecular target: T4, Alpha-2C adrenergic receptor; test: Agonist potency at Alpha-2C adrenergic receptor assayed in CHO cells expressing human Alpha-2C adrenergic receptor; assay type: functional, cell-based
[9] = molecular target: T6, Alpha-1D adrenergic receptor (Homo sapiens, UniProt P25100); test: Agonist potency at Alpha-1D adrenergic receptor assayed in rat-1 fibroblasts expressing human Alpha-1D adrenergic receptor; assay type: functional; procedure, shortened: as §1
T6 sequence (P25100 whole entry): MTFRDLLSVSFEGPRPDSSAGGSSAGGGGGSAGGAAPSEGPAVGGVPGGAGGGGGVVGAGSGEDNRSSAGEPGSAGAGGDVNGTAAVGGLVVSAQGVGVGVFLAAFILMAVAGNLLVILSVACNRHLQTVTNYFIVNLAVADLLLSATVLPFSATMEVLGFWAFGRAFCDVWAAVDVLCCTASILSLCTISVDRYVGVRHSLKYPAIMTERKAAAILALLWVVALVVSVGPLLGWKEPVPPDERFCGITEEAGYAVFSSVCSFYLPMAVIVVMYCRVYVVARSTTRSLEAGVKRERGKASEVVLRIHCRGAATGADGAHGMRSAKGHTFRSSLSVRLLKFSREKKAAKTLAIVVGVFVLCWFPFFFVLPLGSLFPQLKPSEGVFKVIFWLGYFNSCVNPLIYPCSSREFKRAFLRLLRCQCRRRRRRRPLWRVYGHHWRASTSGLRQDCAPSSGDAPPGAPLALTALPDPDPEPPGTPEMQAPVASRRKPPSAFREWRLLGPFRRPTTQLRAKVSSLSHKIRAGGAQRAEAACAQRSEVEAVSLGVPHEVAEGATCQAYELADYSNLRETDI

[10] = molecular target: T7, Alpha-1D adrenergic receptor (Homo sapiens) (UniProt P25100); test: Efficacy as percent maximal effect observed for nonselective agonist phenylephrine in rat-1 fibroblasts expressing human Alpha-1D adrenergic receptor; assay type: functional; procedure, shortened: as §1
T7 sequence (whole entry): T6 sequence (P25100 whole entry)

Compound	Max [1] [%]	Max [2] [%]	EC50 [3] [nM]	Ki [4] [nM]	EC50 [5] [nM]	EC50 [6]	EC50 [7] [nM]	EC50 [8] [nM]	EC50 [9] [nM]	Max [10] [%]
C[S+]([O-])c1ccccc1NCC1=NCCN1 (configuration not stated)	21	91	> 10000	977	> 10000	–	–	–	–	–
CS(=O)(=O)c1ccc(Cl)cc1NCC1=NCCN1	42	91	–	> 7940	–	> 10000 nM	2.82	794	> 100000	–
CCS(=O)(=O)c1ccccc1NCC1=NCCN1	10	115	> 10000	1320	5010	–	240	–	> 100000	–
CSc1ccccc1NCC1=NCCN1	76	–	–	47.9	5.62	–	–	–	–	55
CCCS(=O)(=O)c1ccccc1NCC1=NCCN1	23	115	–	–	–	–	–	–	–	–
CSc1ccc(F)cc1NCC1=NCCN1	96	90	–	18.2	–	25.1 nM	2.29	5.62	21.9	107
CC(C)S(=O)(=O)c1ccccc1NCC1=NCCN1	–	70	> 10000	2950	> 10000	–	1950	–	> 5010	–
CS(=O)(=O)c1ccc(F)cc1NCC1=NCCN1	18	96	–	4470	–	> 10000 nM	16.6	2000	> 100000	–
CSc1ccc(C)cc1NCC1=NCCN1	87	101	–	63.1	–	25.1 nM	0.11	8.91	0.912	107
CS(=O)(=O)c1c(F)cccc1NCC1=NCCN1	64	–	> 10000	> 7940	501	–	24	–	> 100000	–
CS(=O)(=O)c1cccc(F)c1NCC1=NCCN1	38	106	–	871	–	> 10000 nM	41.7	447	> 100000	–
CC(C)Sc1ccccc1NCC1=NCCN1	64	115	417	81.3	28.2	–	5.01	–	> 5010	–
COc1ccc(SC)c(NCC2=NCCN2)c1	52	101	–	219	–	447 nM and 200 nM	1.58	–	5.01	91
CSc1ccc(C(F)(F)F)cc1NCC1=NCCN1	40	111	–	200	–	> 10000 nM	10.5	7.94	43.7	58
CSc1c(F)cccc1NCC1=NCCN1	102	91	100	166	15.8	–	7.76	–	33.9	59
CS(=O)(=O)c1ccc(C(F)(F)F)cc1NCC1=NCCN1	33	95	–	> 7940	–	> 10000 nM	1100	> 10000	> 100000	–
CS(=O)(=O)c1cc(Cl)ccc1NCC1=NCCN1	38	41	–	5010	–	> 10000 nM	513	> 10000	> 100000	–
CSc1cc(F)ccc1NCC1=NCCN1	47	93	–	58.9	–	316 nM	7.76	100	9.12	75
CSc1ccc(Cl)cc1NCC1=NCCN1	93	82	–	41.7	–	6.31 nM	0.437	2.82	2.69	106
Cc1ccc(S(C)(=O)=O)c(NCC2=NCCN2)c1	24	98	–	3890	–	> 10000 nM	1.95	1120	> 2000	–
CS(=O)(=O)c1cc(F)ccc1NCC1=NCCN1	19	61	> 10000	398	> 10000	–	–	–	–	–
CCSc1ccccc1NCC1=NCCN1	67	109	251	81.3	–	–	3.39	28.2	51.3	34
CS(=O)(=O)c1ccccc1NCC1=NCCN1	11	103	–	5620	–	> 10000 nM	–	3160	–	–
